Measured values from ChEMBL document CHEMBL3399948, “Discovery of 7-azaindole derivatives as potent Orai inhibitors showing efficacy in a preclinical model of asthma” (Bioorg Med Chem Lett, 2015).

Columns and labels:
[1] = Inhibition of Orai-mediated calcium entry in human Jurkat E6-1 cells after 1 hr by FLIPR assay; assay type: cell-based
[2] = Inhibition of Orai channel in phytohemagglutinin-stimulated human Jurkat E6-1 cells assessed as NFAT-induced transcription measured as IL-2 level after 20 hrs by ELISA; assay type: cell-based
[3] = Lipophilicity, log D of the compound at pH 7.4; assay type: physicochemical; conditions: buffer
Rattus norvegicus [4] = assay: (§1) Antiinflammatory activity against ovalbumin-induced model of allergic inflammation in brown Norway rat assessed as inhibition of eosinophil infiltration in bronchoalveolar lavage fluid at 1 mg/kg, po bid 1 hr before and 6.5 hrs post ovalbumin challenge measured 24 hrs post challenge relative to vehicle-treated control; assay type: functional; conditions: Lung
[5] = target: Calcium release-activated calcium channel protein 1 (Homo sapiens, UniProt Q96D31); assay: Inhibition of human Orai1/STIM1 expressed in HEK293 cells assessed as inhibition of channel-mediated calcium current by electrophysiology assay in presence of 10 mM EGTA; assay type: cell-based
Calcium release-activated calcium channel protein 1, sequence (Q96D31 whole entry): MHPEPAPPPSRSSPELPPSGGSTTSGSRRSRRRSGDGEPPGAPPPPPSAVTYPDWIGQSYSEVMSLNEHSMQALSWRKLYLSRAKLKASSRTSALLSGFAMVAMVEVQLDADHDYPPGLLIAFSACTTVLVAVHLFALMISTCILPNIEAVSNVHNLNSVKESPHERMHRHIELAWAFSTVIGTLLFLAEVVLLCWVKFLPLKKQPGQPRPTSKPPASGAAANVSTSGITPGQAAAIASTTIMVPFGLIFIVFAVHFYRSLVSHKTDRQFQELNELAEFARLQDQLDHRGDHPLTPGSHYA
How it was run: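 Automated whole-cell patch clamp on HEK293 cells stably expressing human STIM1/Orai1. I_CRAC activated by passive store depletion with 10 mM EGTA in the internal solution. Holding potential 0 mV; 100 ms voltage ramps applied every 3 s. IC50 from normalized inhibition, at least 3 cells per concentration; values are mean ± SD of two or more determinations.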

LAD2 = assay: Inhibition of degranulation in human LAD2 cells assessed as inhibition of IgE-induced beta-hexosaminidase release preincubated for 30 mins by p-nitrophenyl-N-acetyl-D-glucosamide-based spectrophotometric assay; assay type: functional, cell-based
How it was run: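 Human LAD2 mast cells sensitized overnight with 100 ng/mL biotin-IgE in SCF-containing medium. Supernatant β-hexosaminidase measured with p-nitrophenyl-N-acetyl-glucosamide (pH 4.5, 90 min, 37 °C), stopped with glycine pH 10, absorbance read at 405 nm.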

Blood = assay: Inhibition of IL2 secretion in rat whole blood after 24 hrs by Rat IL-2 DuoSet assay; assay type: functional, tissue-based
How it was run: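 Rat whole blood diluted 1:4 in RPMI and stimulated with concanavalin A (62.5 µg/mL) in the presence of increasing compound concentrations for 24 h. Supernatant IL-2 quantified by rat IL-2 ELISA against a standard curve; IC50 derived.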

CHO = assay: Cytotoxicity against CHO cells; assay type: cell-based; conditions: Cricetulus griseus
[6] = Drug metabolism in rat liver microsomes at 5 uM after 30 mins in presence of NADPH; assay type: ADME; conditions: read-out: Drug metabolism
How it was run: (§2)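 Rat or human hepatic microsomes (1 mg/mL protein) incubated with 5 µM compound plus NADPH for 30 min at 37 °C; result given as percent metabolized.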

[7] = Drug metabolism in human liver microsomes at 5 uM after 30 mins in presence of NADPH; assay type: ADME; conditions: read-out: Drug metabolism; how it was run: as §2
[8] = Passive permeability of the compound at 20 uM by PAMPA; assay type: ADME; conditions: read-out: permeability
[9] = Terminal half life in Wistar rat at 1 mg/kg, iv; assay type: ADME, organism-based; design: dose 1 mg/kg, route intravenous; conditions: in vivo, read-out: beta t1/2 (converted)
[10] = AUC (0 to 24 hrs) in Wistar rat at 1 mg/kg, iv; assay type: ADME, organism-based; design: time < 24 hr, dose 1 mg/kg, route intravenous; conditions: plasma
[11] = Clearance in Wistar rat at 1 mg/kg, iv; assay type: ADME, organism-based; design: dose 1 mg/kg, route intravenous; conditions: in vivo
[12] = Volume of distribution at steady state in Wistar rat at 1 mg/kg, iv; assay type: ADME, organism-based; design: dose 1 mg/kg, route intravenous; conditions: in vivo, read-out: Vdss
[13] = Cmax in Wistar rat at 10 mg/kg, po; assay type: ADME, organism-based; design: dose 10 mg/kg, route oral; conditions: in vivo
[14] = AUC (0 to 24 hrs) in Wistar rat at 10 mg/kg, po; assay type: ADME, organism-based; design: time < 24 hr, dose 10 mg/kg, route oral; conditions: plasma
[15] = Oral bioavailability in Wistar rat at 10 mg/kg; assay type: ADME, organism-based; conditions: in vivo
[16] = Solubility of the compound in water; assay type: physicochemical
Rattus norvegicus [17] = assay: as §1, with “at 3” for “at 1”; assay type: functional; conditions: Lung
How it was run: (§3)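 Brown Norway rats (200-250 g) sensitized i.p. with OVA/Alum on days 0, 14 and 21, then challenged with OVA aerosol on day 28. Oral dosing at 3, 10 or 30 mg/kg bid, 1 h before and 6.5 h after challenge. Vehicle: TPGS 11.7%, PEG-400 40%, propylene glycol 15%, water 33.3%. Eight rats per group. BALF eosinophils counted 24 h post-challenge; inhibition expressed versus vehicle. Dexamethasone served as positive control. Plasma levels measured by UPLC-MS.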

Rattus norvegicus [18] = assay: as §1, with “at 10” for “at 1”; assay type: functional; conditions: Lung; how it was run: as §3
Rattus norvegicus [19] = assay: as §1, with “at 30” for “at 1”; assay type: functional; conditions: Lung; how it was run: as §3
Rattus norvegicus [20] = assay: as §1, with “compound administered orally” for “at 1 mg/kg, po”; assay type: functional, organism-based; conditions: Lung; how it was run: as §3
Rattus norvegicus [21] = assay: as §1, with “against po dosed” for “against”, “plasma level >3-fold above IC50 for rat IL-2 inhibition compound administered” for “1 mg/kg, po”; assay type: functional; how it was run: as §3
[22] = Plasma protein binding in Wistar rat; assay type: ADME, cell-free; conditions: read-out: PPB

SMILES: CNS(=O)(=O)c1ccc(-c2cnc3[nH]c(-c4c(F)cccc4Cl)cc3c2)c(C)c1
- IC50 [1]: 155 nM
- IC50 [2]: 180 nM

SMILES: Cn1nc(C(F)(F)F)cc1-c1cnc2[nH]c(Cc3ccccc3)cc2c1
- IC50 [1]: 1400 nM
- IC50 [2]: 3000 nM

SMILES: Cc1cc(OC(F)F)ncc1-c1cnc2[nH]c(-c3c(F)cccc3Cl)cc2c1
- IC50 [1]: 64 nM
- IC50 [2]: 150 nM

SMILES: Cn1nc(C(F)(F)F)cc1-c1cnc2[nH]c(-c3ccccc3Cl)cc2c1
- IC50 [1]: 160 nM
- IC50 [2]: 260 nM

SMILES: Cc1nnsc1C(=O)Nc1ccc(-n2nc(C(F)(F)F)cc2C(F)(F)F)cc1
- logD [3]: 4.4
- IC50 [1]: 75 nM
- IC50 [2]: 10 nM

SMILES: Cn1nc(C(F)(F)F)cc1-c1cnc2[nH]c(C3CCOCC3)cc2c1
- IC50 [1]: > 10000 nM

SMILES: C[C@@H]1C[C@H]2[C@@H]3CCC4=CC(=O)C=C[C@]4(C)[C@@]3(F)[C@@H](O)C[C@]2(C)[C@@]1(O)C(=O)CO [DEXAMETHASONE]
- inhibition in vivo at 1 mg/kg (Rattus norvegicus [4]): 100%

SMILES: Cn1nc(C(F)(F)F)cc1-c1cnc2[nH]c(C3CCCC3)cc2c1
- IC50 [1]: 260 nM
- IC50 [2]: 270 nM

SMILES: COc1cc(OC)c(-c2cnc3[nH]c(-c4c(F)cccc4Cl)cc3c2)cn1
- IC50 [1]: 150 nM
- IC50 [2]: 68 nM
- IC50 [5]: 440 nM
- IC50 (LAD2): 630 nM
- IC50 (Blood): 740 nM
- IC50 (CHO): > 100000 nM
- metabolised at 0.5 h, 5 µM [6]: 10%
- metabolised at 0.5 h, 5 µM [7]: < 5%
- Papp at 20 µM [8]: 0.66 ×10⁻⁶ cm/s
- half-life [9]: 8 h
- AUC(0-t) at 24 h [10]: 1820 ng·h/mL
- clearance [11]: 8 mL/min/kg
- Vd [12]: 5 L/kg
- Cmax [13]: 807 ng/mL
- AUC(0-t) at 24 h [14]: 11200 ng·h/mL
- bioavailability [15]: 62%
- solubility [16]: < 5 µg/mL
- inhibition in vivo at 3 mg/kg (Rattus norvegicus [17]): 9%
- inhibition in vivo at 10 mg/kg (Rattus norvegicus [18]): 68%
- inhibition in vivo at 30 mg/kg (Rattus norvegicus [19]): 75%
- inhibition (Rattus norvegicus [20]): Dose-dependent effect
- inhibition (INH) (Rattus norvegicus [21]): 70%

SMILES: Cn1nc(C(F)(F)F)cc1-c1cnc2[nH]c(-c3c(F)cccc3F)cc2c1
- IC50 [1]: 140 nM
- IC50 [2]: 73 nM

SMILES: Cc1nc2cc(-c3cnc4[nH]c(-c5c(F)cccc5Cl)cc4c3)c(Cl)cc2o1
- IC50 [1]: 88 nM
- IC50 [2]: 117 nM
- solubility [16]: < 1 µg/mL

SMILES: Cc1cc(=O)n(C)cc1-c1cnc2[nH]c(-c3c(F)cccc3Cl)cc2c1
- IC50 [1]: > 10000 nM

SMILES: COc1cc(C)c(-c2cnc3[nH]c(-c4c(F)cccc4Cl)cc3c2)cn1
- IC50 [1]: 71 nM
- IC50 [2]: 40 nM
- IC50 [5]: 104 nM
- IC50 (LAD2): 443 nM
- IC50 (Blood): 1300 nM
- IC50 (CHO): > 100000 nM
- metabolised at 0.5 h, 5 µM [6]: 10%
- metabolised at 0.5 h, 5 µM [7]: 15%
- Papp at 20 µM [8]: 0.1 ×10⁻⁶ cm/s
- half-life [9]: 2.1 h
- AUC(0-t) at 24 h [10]: 596 ng·h/mL
- clearance [11]: 24 mL/min/kg
- Vd [12]: 4.2 L/kg
- Cmax [13]: 153 ng/mL
- AUC(0-t) at 24 h [14]: 2180 ng·h/mL
- bioavailability [15]: 37%
- solubility [16]: < 5 µg/mL

SMILES: Cc1cc(=O)[nH]cc1-c1cnc2[nH]c(-c3c(F)cccc3Cl)cc2c1
- IC50 [1]: > 10000 nM

SMILES: COc1ncc(-c2cnc3[nH]c(-c4c(F)cccc4Cl)cc3c2)c(C)n1
- IC50 [1]: 10000 nM

SMILES: Cc1cc(S(=O)(=O)N(C)C)ccc1-c1cnc2[nH]c(-c3c(F)cccc3Cl)cc2c1
- IC50 [1]: 550 nM
- IC50 [2]: 119 nM

SMILES: Cn1nc(C(F)(F)F)cc1-c1cnc2[nH]c(-c3c(F)cccc3Cl)cc2c1
- IC50 [1]: 66 nM
- IC50 [2]: 23 nM
- IC50 [5]: < 100 nM
- IC50 (LAD2): 372 nM
- IC50 (Blood): 500 nM
- IC50 (CHO): > 100000 nM
- metabolised at 0.5 h, 5 µM [6]: < 5%
- metabolised at 0.5 h, 5 µM [7]: < 5%
- Papp at 20 µM [8]: < 0.05 ×10⁻⁶ cm/s
- solubility [16]: < 5 µg/mL
- fraction unbound [22]: < 0.001

SMILES: CNCc1ccc(-c2cnc3[nH]c(-c4c(F)cccc4Cl)cc3c2)c(C)c1
- IC50 [1]: 10000 nM

SMILES: Cn1nc(C(F)(F)F)cc1-c1cnc2[nH]c(C3CCCCC3)cc2c1
- IC50 [1]: 310 nM
- IC50 [2]: 183 nM

SMILES: Cc1cc(C(F)(F)F)ncc1-c1cnc2[nH]c(-c3c(F)cccc3Cl)cc2c1
- IC50 [1]: 129 nM
- IC50 [2]: 120 nM

SMILES: Cc1cc(S(=O)(=O)N2CCOCC2)ccc1-c1cnc2[nH]c(-c3c(F)cccc3Cl)cc2c1
- IC50 [1]: 10000 nM

SMILES: Cc1cc(S(C)(=O)=O)ccc1-c1cnc2[nH]c(-c3c(F)cccc3Cl)cc2c1
- IC50 [1]: 280 nM
- IC50 [2]: 290 nM

SMILES: COc1ccc(OC)c(-c2ccc(NC(=O)c3ccncc3F)cc2)c1
- logD [3]: 3.5
- IC50 [1]: 82 nM
- IC50 [2]: 10 nM

SMILES: Fc1cccc(Cl)c1-c1cc2cc(-c3cc4c(cc3Cl)OC(F)(F)O4)cnc2[nH]1
- IC50 [1]: 120 nM
- IC50 [2]: 56 nM
- solubility [16]: < 1 µg/mL
